Measured values as given in ChEMBL document CHEMBL4196172 (J Med Chem, 2018).
pIC50: −log10 of the molar value. The source made the active and inactive calls. The rule behind the calls is not given here.

Columns and labels:
[1] = molecular target: cGMP-specific 3',5'-cyclic phosphodiesterase (Homo sapiens, UniProt O76074); assay: Inhibition of human PDE5A1 catalytic domain (535 to 860 residues) expressed in Escherichia coli BL21 using 3H-cGMP as substrate after 15 mins by liquid scintillation counting
[2] = molecular target: Dual 3',5'-cyclic-AMP and -GMP phosphodiesterase 11A (Homo sapiens, UniProt Q9HCR9); assay: Inhibition of PDE11A catalytic domain (588 to 911 residues) (unknown origin) expressed in Escherichia coli BL21 using 3H-cAMP as substrate after 15 mins by liquid scintillation counting
[3] = molecular target: Voltage-gated inwardly rectifying potassium channel KCNH2 (Homo sapiens, UniProt Q12809); assay: Inhibition of human ERG expressed in CHO cells by automated patch clamp assay; format: cell-based
[4] = molecular target: 3',5'-cyclic-AMP phosphodiesterase 4D (Homo sapiens, UniProt Q08499); assay: Inhibition of PDE4D2 catalytic domain (86 to 413 residues) (unknown origin) expressed in Escherichia coli BL21 using 3H-cAMP as substrate after 15 mins by liquid scintillation counting
Chain of 3',5'-cyclic-AMP phosphodiesterase 4D (Q08499 whole entry, the tested form may be a part): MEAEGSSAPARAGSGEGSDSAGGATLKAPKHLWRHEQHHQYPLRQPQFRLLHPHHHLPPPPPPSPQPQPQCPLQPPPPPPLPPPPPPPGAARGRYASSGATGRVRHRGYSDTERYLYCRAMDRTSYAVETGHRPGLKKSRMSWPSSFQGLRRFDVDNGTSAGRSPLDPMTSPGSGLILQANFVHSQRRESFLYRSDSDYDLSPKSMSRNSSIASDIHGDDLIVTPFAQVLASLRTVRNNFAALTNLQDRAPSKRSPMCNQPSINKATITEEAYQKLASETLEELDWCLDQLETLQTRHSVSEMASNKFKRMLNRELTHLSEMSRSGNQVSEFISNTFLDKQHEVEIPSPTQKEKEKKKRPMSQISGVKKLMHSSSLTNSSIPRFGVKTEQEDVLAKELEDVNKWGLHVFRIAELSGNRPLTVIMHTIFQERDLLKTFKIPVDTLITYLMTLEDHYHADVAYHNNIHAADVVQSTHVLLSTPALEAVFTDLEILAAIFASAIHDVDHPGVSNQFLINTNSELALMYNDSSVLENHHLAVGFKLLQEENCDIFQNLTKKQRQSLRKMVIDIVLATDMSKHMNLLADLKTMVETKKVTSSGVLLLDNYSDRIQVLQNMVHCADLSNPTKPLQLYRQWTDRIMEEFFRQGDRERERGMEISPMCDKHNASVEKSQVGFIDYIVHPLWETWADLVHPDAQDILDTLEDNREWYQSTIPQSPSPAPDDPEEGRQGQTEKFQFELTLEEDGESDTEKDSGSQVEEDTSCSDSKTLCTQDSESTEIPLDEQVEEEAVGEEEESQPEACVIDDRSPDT

[5] = Half life in rat liver microsomes at 0.5 uM; format: ADME, microsome
[6] = Metabolic stability in rat liver microsomes assessed as stability rate constant at 0.5 uM; format: ADME, microsome
[7] = molecular target: Cytochrome P450 3A4 (Homo sapiens, UniProt P08684); assay: Inhibition of CYP3A4 in human liver microsomes in presence of NADPH; format: ADME
Chain of Cytochrome P450 3A4 (P08684 whole entry): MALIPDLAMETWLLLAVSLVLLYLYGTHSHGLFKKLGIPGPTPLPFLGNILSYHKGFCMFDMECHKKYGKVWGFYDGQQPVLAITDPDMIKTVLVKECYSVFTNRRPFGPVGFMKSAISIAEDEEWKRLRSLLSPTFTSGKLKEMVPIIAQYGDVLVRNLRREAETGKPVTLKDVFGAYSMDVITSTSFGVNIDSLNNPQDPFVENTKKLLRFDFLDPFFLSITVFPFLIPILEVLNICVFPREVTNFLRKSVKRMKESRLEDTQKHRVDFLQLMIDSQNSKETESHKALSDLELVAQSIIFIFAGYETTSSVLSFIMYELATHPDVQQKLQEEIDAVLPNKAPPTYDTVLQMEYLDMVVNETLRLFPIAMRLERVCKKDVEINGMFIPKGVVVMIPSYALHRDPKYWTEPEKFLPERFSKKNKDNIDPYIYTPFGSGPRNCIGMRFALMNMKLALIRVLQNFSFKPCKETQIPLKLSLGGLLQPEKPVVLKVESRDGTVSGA

[8] = molecular target: T1, Cytochrome P450 2B6 (Homo sapiens, UniProt P20813); assay: Inhibition of CYP2B6 in human liver microsomes in presence of NADPH; format: ADME
T1 sequence (P20813 whole entry): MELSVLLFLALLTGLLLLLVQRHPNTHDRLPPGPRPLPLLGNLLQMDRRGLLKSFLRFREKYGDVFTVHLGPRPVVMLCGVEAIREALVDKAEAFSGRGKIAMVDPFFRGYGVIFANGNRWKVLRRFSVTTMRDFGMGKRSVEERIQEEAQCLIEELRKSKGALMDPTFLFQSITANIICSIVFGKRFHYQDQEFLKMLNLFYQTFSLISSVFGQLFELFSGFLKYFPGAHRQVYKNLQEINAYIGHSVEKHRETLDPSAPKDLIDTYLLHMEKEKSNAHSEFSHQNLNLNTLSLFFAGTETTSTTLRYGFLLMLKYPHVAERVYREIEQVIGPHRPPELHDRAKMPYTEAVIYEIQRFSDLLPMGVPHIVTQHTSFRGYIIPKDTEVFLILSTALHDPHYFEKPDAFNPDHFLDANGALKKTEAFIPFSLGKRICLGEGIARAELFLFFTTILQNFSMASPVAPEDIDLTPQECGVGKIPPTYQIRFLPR

[9] = Intrinsic clearance in rat liver microsomes at 0.5 uM; format: ADME, microsome
[10] = test system: Mus musculus; assay: Acute toxicity in KM mouse up to 1.5 g/kg, po administered as single dose measured after 14 days; format: organism-based; conditions: in vivo, 1500 mg/kg, 336 h
[11] = Apparent clearance in rat liver microsomes at 0.5 uM; format: ADME, microsome; conditions: read-out: CLH(app)
[12] = test system: Rattus norvegicus; assay: Anti-hypertensive activity in MCT-induced pulmonary hypertension Wistar rat model assessed as mean pulmonary artery pressure at 1.25 mg/kg, po administered for 3 weeks (reference value: 52.55 mmHg); format: functional
Summary of the method: (§1)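 PAH was induced in rats by monocrotaline (MCT) injection and confirmed after 3 weeks against an untreated control group. Treated groups received oral dosing and were compared with the MCT model group. Read-outs were mean pulmonary artery pressure, right ventricle hypertrophy index, and small pulmonary artery wall thickness as % of external diameter. Data are mean ± S.E.M., n = 6-9/group.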

[13] = molecular target: cGMP-dependent 3',5'-cyclic phosphodiesterase (Homo sapiens, UniProt O00408); assay: Inhibition of PDE2A catalytic domain (580 to 919 residues) (unknown origin) expressed in Escherichia coli BL21 using 3H-cGMP as substrate after 15 mins by liquid scintillation counting
Chain of cGMP-dependent 3',5'-cyclic phosphodiesterase (O00408 whole entry, the tested form may be a part): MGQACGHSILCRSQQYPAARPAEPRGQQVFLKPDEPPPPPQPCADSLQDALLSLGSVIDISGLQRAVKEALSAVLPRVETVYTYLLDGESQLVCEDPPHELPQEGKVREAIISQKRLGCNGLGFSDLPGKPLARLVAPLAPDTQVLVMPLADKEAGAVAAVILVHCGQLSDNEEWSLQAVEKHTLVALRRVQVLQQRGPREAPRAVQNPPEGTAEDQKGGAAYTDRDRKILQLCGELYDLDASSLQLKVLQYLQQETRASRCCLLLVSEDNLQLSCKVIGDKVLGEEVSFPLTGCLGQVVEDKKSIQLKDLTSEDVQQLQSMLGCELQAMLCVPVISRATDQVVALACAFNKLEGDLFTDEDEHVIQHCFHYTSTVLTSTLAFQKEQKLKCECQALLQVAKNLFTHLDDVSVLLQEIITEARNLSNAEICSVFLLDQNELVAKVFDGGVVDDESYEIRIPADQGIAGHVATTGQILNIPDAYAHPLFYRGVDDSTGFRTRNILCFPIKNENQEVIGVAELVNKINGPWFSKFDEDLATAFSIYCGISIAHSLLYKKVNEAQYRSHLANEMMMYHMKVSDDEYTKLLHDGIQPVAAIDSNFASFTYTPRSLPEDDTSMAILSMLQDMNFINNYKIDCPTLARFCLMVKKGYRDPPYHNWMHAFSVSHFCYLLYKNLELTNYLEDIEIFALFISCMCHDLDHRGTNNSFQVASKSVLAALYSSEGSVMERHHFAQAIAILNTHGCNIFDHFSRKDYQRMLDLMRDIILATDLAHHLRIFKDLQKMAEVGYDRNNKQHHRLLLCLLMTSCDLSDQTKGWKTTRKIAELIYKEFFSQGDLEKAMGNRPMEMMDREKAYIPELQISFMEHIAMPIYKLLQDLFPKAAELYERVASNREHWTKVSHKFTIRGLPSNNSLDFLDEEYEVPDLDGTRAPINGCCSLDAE

[14] = test system: Rattus norvegicus; assay: Anti-hypertensive activity in MCT-induced pulmonary hypertension Wistar rat model assessed as reduction in RVHI at 1.25 mg/kg, po administered for 3 weeks; format: functional, organism-based; summary of the method: as §1
[15] = molecular target: cAMP and cAMP-inhibited cGMP 3',5'-cyclic phosphodiesterase 10A (Homo sapiens, UniProt Q9Y233); assay: Inhibition of PDE10A catalytic domain (449 to 770 residues) (unknown origin) expressed in Escherichia coli BL21 using 3H-cAMP as substrate after 15 mins by liquid scintillation counting
Chain of cAMP and cAMP-inhibited cGMP 3',5'-cyclic phosphodiesterase 10A (Q9Y233 whole entry, the tested form may be a part): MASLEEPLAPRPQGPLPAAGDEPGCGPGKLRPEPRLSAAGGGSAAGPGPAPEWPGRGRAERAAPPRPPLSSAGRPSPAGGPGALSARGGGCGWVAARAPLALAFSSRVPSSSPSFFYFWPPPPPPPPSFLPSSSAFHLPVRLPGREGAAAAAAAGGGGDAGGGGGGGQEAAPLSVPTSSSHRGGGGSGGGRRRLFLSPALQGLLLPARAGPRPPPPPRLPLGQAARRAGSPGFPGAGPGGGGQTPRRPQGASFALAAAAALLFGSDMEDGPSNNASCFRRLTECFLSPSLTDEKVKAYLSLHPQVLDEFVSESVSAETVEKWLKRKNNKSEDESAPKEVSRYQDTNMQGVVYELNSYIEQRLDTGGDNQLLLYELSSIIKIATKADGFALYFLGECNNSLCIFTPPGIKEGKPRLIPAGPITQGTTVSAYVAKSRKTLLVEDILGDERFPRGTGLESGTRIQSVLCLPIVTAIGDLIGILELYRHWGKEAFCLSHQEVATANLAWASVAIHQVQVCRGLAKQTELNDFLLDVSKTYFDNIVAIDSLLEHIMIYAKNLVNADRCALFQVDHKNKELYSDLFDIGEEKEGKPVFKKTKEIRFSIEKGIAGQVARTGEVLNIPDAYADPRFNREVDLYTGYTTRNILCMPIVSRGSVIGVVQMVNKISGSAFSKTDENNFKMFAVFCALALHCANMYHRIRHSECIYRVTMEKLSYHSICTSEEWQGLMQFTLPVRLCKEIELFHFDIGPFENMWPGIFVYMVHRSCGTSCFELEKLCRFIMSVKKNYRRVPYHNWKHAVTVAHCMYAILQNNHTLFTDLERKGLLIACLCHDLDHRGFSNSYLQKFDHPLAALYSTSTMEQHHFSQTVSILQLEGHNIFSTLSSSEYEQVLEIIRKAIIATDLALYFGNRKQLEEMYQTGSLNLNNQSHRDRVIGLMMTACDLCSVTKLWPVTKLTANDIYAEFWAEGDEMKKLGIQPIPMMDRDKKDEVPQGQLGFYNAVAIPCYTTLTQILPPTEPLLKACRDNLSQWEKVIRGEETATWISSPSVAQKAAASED

[16] = molecular target: Cone cGMP-specific 3',5'-cyclic phosphodiesterase subunit alpha' (Homo sapiens, UniProt P51160); assay: Inhibition of PDE6C catalytic domain (1 to 858 residues) (unknown origin) expressed in Escherichia coli BL21 using 3H-cGMP as substrate after 15 mins by liquid scintillation counting
Chain of Cone cGMP-specific 3',5'-cyclic phosphodiesterase subunit alpha' (P51160 whole entry, the tested form may be a part): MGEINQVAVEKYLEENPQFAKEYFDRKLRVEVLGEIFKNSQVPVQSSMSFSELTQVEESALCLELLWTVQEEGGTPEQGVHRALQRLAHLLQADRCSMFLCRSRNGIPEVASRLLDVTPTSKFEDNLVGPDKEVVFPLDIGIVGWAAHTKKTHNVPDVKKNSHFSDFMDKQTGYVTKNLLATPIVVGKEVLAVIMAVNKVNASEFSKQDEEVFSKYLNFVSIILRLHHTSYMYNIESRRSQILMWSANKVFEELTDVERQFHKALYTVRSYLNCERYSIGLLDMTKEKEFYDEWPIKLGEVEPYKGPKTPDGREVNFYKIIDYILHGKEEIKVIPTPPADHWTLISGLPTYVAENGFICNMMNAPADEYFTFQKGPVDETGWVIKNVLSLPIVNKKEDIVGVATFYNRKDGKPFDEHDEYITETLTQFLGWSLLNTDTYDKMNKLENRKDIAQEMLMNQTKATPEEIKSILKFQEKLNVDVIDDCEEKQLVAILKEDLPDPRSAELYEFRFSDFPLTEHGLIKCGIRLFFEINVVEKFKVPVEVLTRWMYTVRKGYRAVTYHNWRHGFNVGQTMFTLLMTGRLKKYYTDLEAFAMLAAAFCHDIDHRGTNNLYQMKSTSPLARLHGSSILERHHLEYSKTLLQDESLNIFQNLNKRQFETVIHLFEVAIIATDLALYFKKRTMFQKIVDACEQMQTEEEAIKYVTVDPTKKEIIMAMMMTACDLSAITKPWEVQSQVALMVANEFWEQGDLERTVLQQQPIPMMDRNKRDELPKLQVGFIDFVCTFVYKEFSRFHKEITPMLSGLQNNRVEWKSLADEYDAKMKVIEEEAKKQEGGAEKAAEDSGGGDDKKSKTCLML

[17] = molecular target: T2, Cytochrome P450 1A2 (Homo sapiens, UniProt P05177); assay: Inhibition of CYP1A2 in human liver microsomes in presence of NADPH; format: ADME
T2 sequence (P05177 whole entry): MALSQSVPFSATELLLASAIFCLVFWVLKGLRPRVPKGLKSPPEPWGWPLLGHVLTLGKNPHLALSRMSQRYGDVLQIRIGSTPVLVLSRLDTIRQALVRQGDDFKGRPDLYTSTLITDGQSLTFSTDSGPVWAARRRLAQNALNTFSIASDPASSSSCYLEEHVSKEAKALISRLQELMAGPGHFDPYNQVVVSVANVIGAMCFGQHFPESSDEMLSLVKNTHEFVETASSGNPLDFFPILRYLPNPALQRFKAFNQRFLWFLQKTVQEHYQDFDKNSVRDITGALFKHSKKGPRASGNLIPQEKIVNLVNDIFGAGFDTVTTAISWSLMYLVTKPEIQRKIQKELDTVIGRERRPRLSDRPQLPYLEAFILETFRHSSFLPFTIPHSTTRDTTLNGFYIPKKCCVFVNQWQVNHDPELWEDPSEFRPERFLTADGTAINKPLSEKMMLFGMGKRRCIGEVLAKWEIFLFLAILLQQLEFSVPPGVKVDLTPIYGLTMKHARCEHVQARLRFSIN

[18] = test system: Rattus norvegicus; assay: Anti-hypertensive activity in MCT-induced pulmonary hypertension Wistar rat model assessed as reduction in wall thickness percentage at 1.25 mg/kg, po administered for 3 weeks; format: functional, organism-based; summary of the method: as §1
[19] = Protein binding in human plasma at 1 uM after 4 hrs by LC/MS/MS analysis; format: ADME, cell-free; conditions: read-out: PPB (converted)
[20] = molecular target: Cytochrome P450 2C9 (Homo sapiens, UniProt P11712); assay: Inhibition of CYP2C9 in human liver microsomes in presence of NADPH; format: ADME
Chain of Cytochrome P450 2C9 (P11712 whole entry): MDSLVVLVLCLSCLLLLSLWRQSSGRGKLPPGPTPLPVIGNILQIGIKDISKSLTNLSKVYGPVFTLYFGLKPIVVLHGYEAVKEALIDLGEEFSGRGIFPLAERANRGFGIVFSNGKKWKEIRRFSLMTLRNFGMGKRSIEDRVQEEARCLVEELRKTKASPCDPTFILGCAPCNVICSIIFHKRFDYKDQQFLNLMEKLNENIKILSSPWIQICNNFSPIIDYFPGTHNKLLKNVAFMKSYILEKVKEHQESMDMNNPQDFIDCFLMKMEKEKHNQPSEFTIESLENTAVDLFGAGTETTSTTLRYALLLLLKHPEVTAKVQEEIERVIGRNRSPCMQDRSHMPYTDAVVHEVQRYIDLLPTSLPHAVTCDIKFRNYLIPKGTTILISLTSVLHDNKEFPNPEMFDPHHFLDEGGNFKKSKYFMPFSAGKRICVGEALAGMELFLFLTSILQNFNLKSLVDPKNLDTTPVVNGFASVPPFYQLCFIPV

[21] = test system: Rattus norvegicus; assay: Anti-hypertensive activity in MCT-induced pulmonary hypertension Wistar rat model assessed as mean pulmonary artery pressure at 10 mg/kg, po administered for 3 weeks (reference value: 52.55 mmHg); format: functional; summary of the method: as §1
[22] = Hepatic extraction ratio in rat liver microsomes at 0.5 uM; format: ADME, microsome; conditions: read-out: ERH
[23] = species on record: Homo sapiens; assay: Selectivity ratio of IC50 for PDE11A catalytic domain (588 to 911 residues) (unknown origin) to IC50 for human PDE5A1 catalytic domain (535 to 860 residues)
[24] = test system: Rattus norvegicus; assay: Anti-hypertensive activity in MCT-induced pulmonary hypertension Wistar rat model assessed as reduction in wall thickness percentage at 10 mg/kg, po administered for 3 weeks; format: functional, organism-based; summary of the method: as §1
[25] = test system: Rattus norvegicus; assay: Anti-hypertensive activity in MCT-induced pulmonary hypertension Wistar rat model assessed as reduction in RVHI at 10 mg/kg, po administered for 3 weeks; format: functional, organism-based; summary of the method: as §1

Structure (SMILES): O=c1c2cccc(Cl)c2oc2c(Cc3ccc4c(c3)OCO4)[nH]c(-c3nccs3)c12
- pIC50 [1]: 8.68

Structure (SMILES): O=c1c2cc(Cl)cc(Br)c2oc2c(Cc3ccc4c(c3)OCO4)[nH]c(-c3nccs3)c12
- pIC50 [1]: 8.52

Structure (SMILES): O=c1c2ccc(Cl)cc2oc2c(Cc3ccc4c(c3)OCO4)[nH]c(-c3nccs3)c12
- pIC50 [1]: 8.58

Structure (SMILES): COCCNc1cc(O)c2c(=O)c3c(-c4nccs4)[nH]c(Cc4ccc5c(c4)OCO5)c3oc2c1
- pIC50 [2]: 7.41
- pIC50 [3]: < 4.52
- pIC50 [4]: 7.37
- half-life at 0.5 µM [5]: 15.1 to 18.3 min
- K [6]: 0.0378 to 0.046
- pIC50 [7]: < 5.00
- pIC50 [8]: < 5.00
- Intrinsic clearance (CLint) [9]: 75.6 to 92 µL/min/mg
- Activity [10]: Non-Toxic
- CLint scaled at 0.5 µM [11]: 136 to 165 mL/min/kg
- Activity [12]: 19.94 mmHg
- pIC50 [13]: 6.97
- Activity [14]: Active
- pIC50 [15]: 7.34
- pIC50 [16]: 8.92
- pIC50 [17]: < 5.00
- Activity [18]: Active
- fraction unbound at 4 h, 1 µM [19]: 0.023
- pIC50 [20]: 6.87

Structure (SMILES): COc1c(Cl)ccc2oc3c(Cc4ccc5c(c4)OCO5)[nH]c(-c4nccs4)c3c(=O)c12
- pIC50 [1]: 8.17

Structure (SMILES): CCCc1nn(C)c2c(=O)[nH]c(-c3cc(S(=O)(=O)N4CCN(C)CC4)ccc3OCC)nc12.O=C(O)CC(O)(CC(=O)O)C(=O)O [SILDENAFIL CITRATE]
- Activity [21]: 20.86 mmHg

Structure (SMILES): COc1cccc2oc3c(Cc4ccc5c(c4)OCO5)[nH]c(-c4nccs4)c3c(=O)c12
- pIC50 [1]: 8.36

Structure (SMILES): O=c1c2cc(Br)ccc2oc2c(Cc3ccc4c(c3)OCO4)[nH]c(-c3nccs3)c12
- pIC50 [1]: 8.42

Structure (SMILES): O=c1c2ccc(Br)cc2oc2c(Cc3ccc4c(c3)OCO4)[nH]c(-c3nccs3)c12
- pIC50 [1]: 8.80

Structure (SMILES): CN1CCN(CCNc2cc(O)c3c(=O)c4c(-c5nccs5)[nH]c(Cc5ccc6c(c5)OCO6)c4oc3c2)CC1
- half-life at 0.5 µM [5]: 5.26 min
- K [6]: 0.1317
- Intrinsic clearance (CLint) [9]: 263.4 µL/min/mg
- CLint scaled at 0.5 µM [11]: 472 mL/min/kg
- hepatic extraction ratio at 0.5 µM [22]: 0.9
- pIC50 [1]: 9.41

Structure (SMILES): CCCc1nn(C)c2c(=O)[nH]c(-c3cc(S(=O)(=O)N4CCN(C)CC4)ccc3OCC)nc12 [listing 1 of 2 here]
- half-life at 0.5 µM [5]: 5.37 min
- K [6]: 0.1291
- Intrinsic clearance (CLint) [9]: 258.2 µL/min/mg
- CLint scaled at 0.5 µM [11]: 463 mL/min/kg

Structure (SMILES): O=c1c2c(O)cc(NCCN3CCOCC3)cc2oc2c(Cc3ccc4c(c3)OCO4)[nH]c(-c3nccs3)c12
- pIC50 [1]: 9.10

Structure (SMILES): O=c1c2cc(Cl)ccc2oc2c(Cc3ccc4c(c3)OCO4)[nH]c(-c3nccs3)c12
- pIC50 [1]: 8.02

Structure (SMILES): CNc1cc(O)c2c(=O)c3c(-c4nccs4)[nH]c(Cc4ccc5c(c4)OCO5)c3oc2c1
- pIC50 [1]: 9.28

Structure (SMILES): COc1ccc2c(=O)c3c(-c4nccs4)[nH]c(Cc4ccc5c(c4)OCO5)c3oc2c1
- pIC50 [1]: 8.58

Structure (SMILES): O=c1c2c(F)cccc2oc2c(Cc3ccc4c(c3)OCO4)[nH]c(-c3nccs3)c12
- half-life at 0.5 µM [5]: 9.52 min
- K [6]: 0.0728
- Intrinsic clearance (CLint) [9]: 145.6 µL/min/mg
- CLint scaled at 0.5 µM [11]: 262 mL/min/kg
- hepatic extraction ratio at 0.5 µM [22]: 0.83
- pIC50 [1]: 8.85

Structure (SMILES): O=c1c2ccc(F)cc2oc2c(Cc3ccc4c(c3)OCO4)[nH]c(-c3nccs3)c12
- pIC50 [1]: 8.62

Structure (SMILES): O=c1c2c(O)cccc2oc2c(Cc3ccc4c(c3)OCO4)[nH]c(-c3nccs3)c12
- pIC50 [1]: 8.98

Structure (SMILES): O=c1c2cc(F)cc(F)c2oc2c(Cc3ccc4c(c3)OCO4)[nH]c(-c3nccs3)c12
- pIC50 [1]: 8.79

Structure (SMILES): O=c1c2c(F)cc(Br)cc2oc2c(Cc3ccc4c(c3)OCO4)[nH]c(-c3nccs3)c12
- pIC50 [1]: 8.63

Structure (SMILES): O=c1c2cc(F)ccc2oc2c(Cc3ccc4c(c3)OCO4)[nH]c(-c3nccs3)c12
- pIC50 [1]: 8.39

Structure (SMILES): CN1CC(=O)N2[C@H](c3ccc4c(c3)OCO4)c3[nH]c4ccccc4c3C[C@@H]2C1=O
- Ratio IC50 [23]: 20

Structure (SMILES): CCCc1nn(C)c2c(=O)[nH]c(-c3cc(S(=O)(=O)N4CCN(C)CC4)ccc3OCC)nc12 [listing 2 of 2 here]
- Activity [24]: Active
- Activity [25]: Active
